{"data": "Published values of several laboratories", "AMY2": "Pancreatic alpha-amylase (AMY2, Sus scrofa, UniProt P00690)", "SIRT2": "NAD-dependent protein deacetylase sirtuin-2 (SIRT2, Homo sapiens, UniProt Q8IXJ6)", "CHRM2": "Muscarinic acetylcholine receptor M2 (CHRM2, Homo sapiens, UniProt P08172)", "HSD11B2": "11-beta-hydroxysteroid dehydrogenase type 2 (HSD11B2, Homo sapiens, UniProt P80365)", "note": "Protocols differ between the studies behind these lines."}
{"SMILES": "CN(O)N=Nc1ccc(S(=O)(=O)Nc2nccs2)cc1", "target": "AMY2", "observed": "enzyme activity", "action": "inhibitor", "tested at": "60 µg/mL", "inhibition [%]": 26.3}
{"SMILES": "CCCC(=S)NCCCC[C@H](NS(C)(=O)=O)C(=O)N[C@H](C)C(=O)N[C@@H](CCCNC(=N)N)C(N)=O", "target": "SIRT2", "observed": "enzyme activity", "action": "inhibitor", "tested at": "10 µM", "inhibition [%]": 31}
{"SMILES": "Cc1cccc(N(O)N=Nc2ccc(S(=O)(=O)Nc3onc(C)c3C)cc2)c1", "target": "AMY2", "observed": "enzyme activity", "action": "inhibitor", "tested at": "240 µg/mL", "inhibition [%]": 52.6}
{"SMILES": "O=C(NC1CCC1)[C@H](Cc1c[nH]c2ccccc12)NC(=O)[C@H](CCCCNC(=S)NCc1n[nH]c(=S)o1)NS(=O)(=O)c1cccc(F)c1", "target": "SIRT2", "observed": "enzyme activity", "action": "inhibitor", "tested at": "30 µM", "inhibition [%]": 11}
{"SMILES": "COc1cc(C=CC(=O)CC(c2ccc(N(C)C)cc2)n2ccnc2)ccc1O (stereo not drawn)", "target": "AMY2", "observed": "enzyme activity", "action": "inhibitor", "technique": "absorbance", "tested at": "5 µg/mL", "inhibition [%]": 77}
{"SMILES": "CC(=S)NCCCC[C@H](NC(=O)OCc1ccccc1)C(=O)N[C@@H](Cc1c[nH]c2ccccc12)C(=O)N[C@@H](CCC(=O)O)C(N)=O", "target": "SIRT2", "observed": "enzyme activity", "action": "inhibitor", "tested at": "10 µM", "inhibition [%]": 39}
{"SMILES": "Cc1ccc(N(O)N=Nc2ccc(S(=O)(=O)Nc3cc(C)on3)cc2)cc1", "target": "AMY2", "observed": "enzyme activity", "action": "inhibitor", "tested at": "240 µg/mL", "inhibition [%]": 68.4}
{"SMILES": "Oc1cccc(Nc2nc(-c3ccc(F)cc3F)cs2)c1", "target": "CHRM2", "observed": "cell-free assay", "tested at": "10 µM", "inhibition [%]": -43.3}
{"SMILES": "CCCCCCCCCCCCCC(=O)NNCCC[C@H](NC(=O)OCc1ccccc1)C(=O)N[C@@H](Cc1c[nH]c2ccccc12)C(=O)NC(C)C", "target": "SIRT2", "observed": "enzyme activity", "action": "inhibitor", "tested at": "100 µM", "inhibition [%]": 19}
{"SMILES": "CN1CC(Oc2cnc(C#N)cc2-c2ccn3nc(NC(=O)C4CC4)cc3c2)C1", "target": "Receptor-interacting serine/threonine-protein kinase 1 (RIPK1, Homo sapiens, UniProt Q13546)", "observed": "enzyme activity", "action": "inhibitor", "tested at": "1 µM", "inhibition [%]": -4}
{"SMILES": "CCCN(O)N=Nc1ccc(S(=O)(=O)Nc2cc(C)on2)cc1", "target": "AMY2", "observed": "enzyme activity", "action": "inhibitor", "tested at": "120 µg/mL", "inhibition [%]": 31.6}
{"SMILES": "COc1cc(C=Cc2cc(-c3ccccc3)nc(O)n2)ccc1O", "target": "AMY2", "observed": "enzyme activity", "action": "inhibitor", "technique": "absorbance", "tested at": "1.25 µg/mL", "inhibition [%]": 58.1}
{"SMILES": "O=C(c1ccc(F)cc1)N(Cc1ccccc1)C1CCCCC1", "target": "CHRM2", "observed": "cell-free assay", "tested at": "10 µM", "inhibition [%]": 16}
{"SMILES": "C[C@H]1O[C@H](O[C@H]2[C@H](O)[C@@H](O)[C@@H](O[C@H]3[C@H](O)[C@@H](O)C(O)O[C@@H]3CO)O[C@@H]2CO)[C@H](O)[C@@H](O)[C@@H]1N[C@H]1C=C(CO)[C@@H](O)[C@H](O)[C@H]1O (stereo partly drawn)", "target": "AMY2", "observed": "enzyme activity", "action": "inhibitor", "tested at": "150 µg/mL", "inhibition [%]": 84.7}
{"SMILES": "CC/C(=N\\NC(=O)NCc1cccc(O)c1)c1ccc(O)c(C)c1O", "target": "Fibroblast growth factor receptor 3 (FGFR3, Homo sapiens, UniProt P22607, V555M)", "observed": "enzyme activity", "action": "inhibitor", "tested at": "0.1 µM", "inhibition [%]": 0.7}
{"SMILES": "COc1cc(C=CC(=O)CC(c2ccc([N+](=O)[O-])cc2)n2ccnc2)ccc1O (stereo not drawn)", "target": "AMY2", "observed": "enzyme activity", "action": "inhibitor", "technique": "absorbance", "tested at": "5 µg/mL", "inhibition [%]": 75.6}
{"SMILES": "CC(C)c1c(C(=O)Nc2ccccc2)c(-c2ccccc2)c(-c2ccc(F)cc2)n1CC[C@@H](O)C[C@@H](O)CC(=O)O", "target": "HSD11B2", "observed": "enzyme activity", "action": "inhibitor", "tested at": "20 µM", "setting": "lysate", "inhibition [%]": "< 40"}
{"SMILES": "COc1cc(NC(C)=O)c(Cl)cc1C(=O)Nc1nccs1", "target": "Amine oxidase [flavin-containing] A (Maoa, Rattus norvegicus, UniProt P21396)", "observed": "cell-free assay", "tested at": "10 µM", "inhibition [%]": 14.4}
{"SMILES": "CN(C)CCCN1c2ccccc2Sc2ccc(Cl)cc21", "target": "HSD11B2", "observed": "enzyme activity", "action": "inhibitor", "tested at": "20 µM", "setting": "lysate", "inhibition [%]": "< 40"}
{"SMILES": "Cc1noc(NS(=O)(=O)c2ccc(N=NN(C)O)cc2)c1C", "target": "AMY2", "observed": "enzyme activity", "action": "inhibitor", "tested at": "120 µg/mL", "inhibition [%]": 42.1}
{"SMILES": "O=C(NC1CCC1)[C@H](Cc1c[nH]c2ccccc12)NC(=O)[C@H](CCCCNC(=S)NCCn1nn[nH]c1=O)NS(=O)(=O)c1cccc(F)c1", "target": "SIRT2", "observed": "enzyme activity", "action": "inhibitor", "tested at": "100 µM", "inhibition [%]": 8}
{"SMILES": "Cc1ccc(N(O)N=Nc2ccc(S(=O)(=O)Nc3onc(C)c3C)cc2)cc1", "target": "AMY2", "observed": "enzyme activity", "action": "inhibitor", "tested at": "60 µg/mL", "inhibition [%]": 21.1}
{"SMILES": "O=C1CC(CCNC(=S)NCCCC[C@H](NS(=O)(=O)c2cccc(F)c2)C(=O)N[C@@H](Cc2c[nH]c3ccccc23)C(=O)NC2CCC2)=NO1", "target": "SIRT2", "observed": "enzyme activity", "action": "inhibitor", "tested at": "10 µM", "inhibition [%]": 9}
{"SMILES": "O=C(O)CN1CCN(CC(=O)O)CCN(CC(=O)O)CC1", "target": "Hydroxyacylglutathione hydrolase, mitochondrial (Homo sapiens, UniProt Q16775)", "observed": "cell-free assay", "tested at": "500 µM", "inhibition [%]": 5.98}
{"SMILES": "CCCCCCCCCCCCNC(=S)NCCCC[C@H](NC(=O)OCc1ccccc1)C(=O)N[C@@H](Cc1c[nH]c2ccccc12)C(=O)N[C@@H](CC(N)=O)C(N)=O", "target": "SIRT2", "observed": "enzyme activity", "action": "inhibitor", "tested at": "100 µM", "inhibition [%]": 16}
{"SMILES": "Cc1noc(NS(=O)(=O)c2ccc(N=NN(O)c3ccccc3)cc2)c1C", "target": "AMY2", "observed": "enzyme activity", "action": "inhibitor", "tested at": "300 µg/mL", "inhibition [%]": 73.7}
{"SMILES": "CN(CCOc1ccc(CC2SC(=O)NC2=O)cc1)c1ccccn1 (stereo not drawn)", "target": "HSD11B2", "observed": "enzyme activity", "action": "inhibitor", "tested at": "20 µM", "setting": "lysate", "inhibition [%]": "< 40"}
{"SMILES": "COc1cc(C=Cc2cc(-c3ccc(N(C)C)cc3)nc(O)n2)ccc1O", "target": "AMY2", "observed": "enzyme activity", "action": "inhibitor", "technique": "absorbance", "tested at": "2.5 µg/mL", "inhibition [%]": 60}
{"SMILES": "CCCCCCCCCCC[C@@H](C[C@@H]1OC(=O)[C@H]1CCCCCC)OC(=O)[C@H](CC(C)C)NC=O", "target": "Pancreatic triacylglycerol lipase (PNLIP, Sus scrofa, UniProt P00591)", "observed": "enzyme activity", "action": "inhibitor", "technique": "absorbance", "tested at": "50 µg/mL", "inhibition [%]": 92.2}
{"SMILES": "CC(=S)NCCCC[C@H](NC(=O)OCc1ccccc1)C(=O)N[C@@H](Cc1c[nH]c2ccccc12)C(=O)N[C@@H](CC(N)=O)C(N)=O", "target": "SIRT2", "observed": "enzyme activity", "action": "inhibitor", "tested at": "1 µM", "inhibition [%]": 26}
